Data published in ChEMBL document CHEMBL2390932, “(+)-Usnic acid enamines with remarkable cicatrizing properties” (Bioorg Med Chem, 2013).
Values after ≈ are worked out from the molar mass of the structure shown. Active and inactive are the calls of the source. The rule behind the calls is not given here.

How the values were obtained:
A-431 = assay: Cytotoxicity against human A431 cells after 24 hrs by neutral red dye uptake assay; format: functional, cell-based; conditions: A-431, 24 h
Procedure, shortened: (§1)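 Cells kept in DMEM with 10% FBS at 37 °C, 5% CO2. Seeded at 20,000 cells/well, grown 24 h, then exposed 24 h to a concentration series. Neutral red (0.05%) added for 3 h at 37 °C, dye extracted with 1% acetic acid in 50% ethanol, absorbance read at 540 nm. IC50, IC05 and 95% confidence intervals derived from a downhill logistic curve fit.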

HaCaT [1] = assay: Cytotoxicity against human HaCaT cells after 24 hrs by neutral red dye uptake assay; format: cell-based; conditions: for IC50: Homo sapiens, HaCaT; for IC05: human, hacat; procedure, shortened: as §1
HaCaT [2] = assay: Wound healing activity in human HaCaT cells assessed as wound closure rate at 5 uM after 24 hrs by inverted microscopic analysis; format: functional, cell-based
Procedure, shortened: (§2)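 Confluent HaCaT monolayers scratched with a pipette tip, washed, re-fed with medium and exposed to compound for 24 h; 20% (v/v) platelet lysate served as positive control. Cells fixed in 3.7% formaldehyde and stained with 0.1% toluidine blue. Wound width measured by inverted microscope with camera at 0 and 24 h; closure taken as the width difference. Results expressed relative to control mean (100%), two independent experiments, n = 20 each.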

HaCaT [3] = assay: Wound healing activity in human HaCaT cells assessed as wound closure rate at 2.5 ug/mL after 24 hrs by inverted microscopic analysis; format: functional, cell-based; procedure, shortened: as §2
HaCaT [4] = assay: Wound healing activity in human HaCaT cells assessed as wound closure rate at 2.2 ug/mL after 24 hrs by inverted microscopic analysis; format: functional, cell-based; procedure, shortened: as §2
HaCaT [5] = assay: Wound healing activity in human HaCaT cells assessed as wound closure rate at 2 ug/mL after 24 hrs by inverted microscopic analysis; format: functional, cell-based; procedure, shortened: as §2
HaCaT [6] = assay: Wound healing activity in human HaCaT cells assessed as wound closure rate at 2.1 ug/mL after 24 hrs by inverted microscopic analysis; format: functional, cell-based; procedure, shortened: as §2
HaCaT [7] = assay: Wound healing activity in human HaCaT cells assessed as wound closure rate at 1.7 ug/mL after 24 hrs by inverted microscopic analysis; format: functional, cell-based; procedure, shortened: as §2
Mus musculus [8] = assay: Wound healing activity in Swiss albino mouse circular excision wound model assessed as hydroxyproline content in skin applied topically qd after 7 days by spectrophotometric analysis; format: functional
Procedure, shortened: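 Skin from ointment-treated mouse wounds (7 days) dried at 60–70 °C to constant weight, then hydrolyzed in 6 N HCl for 3 h at 130 °C. Hydrolysate neutralized to pH 7, oxidized with chloramine T and reacted with Ehrlich reagent at 60 °C. Read at 557 nm and reported as mg/g with S.E.M.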

Mus musculus [9] = assay: Wound healing activity in Swiss albino mouse circular excision wound model assessed as wound contraction applied topically qd after 10 days (reference value: 6.29%); format: functional
Mus musculus [10] = assay: Wound healing activity in Swiss albino mouse circular excision wound model assessed as wound contraction applied topically qd after 8 days (reference value: 2.18%); format: functional
Mus musculus [11] = assay: Wound healing activity in Swiss albino mouse circular excision wound model assessed as wound contraction applied topically qd after 6 days (reference value: 3.41%); format: functional
Mus musculus [12] = assay: Wound healing activity in Swiss albino mouse circular excision wound model assessed as wound contraction applied topically qd after 4 days relative to control; format: functional; parameters: concentration or dose not given beside the values
Mus musculus [13] = assay: Wound healing activity in Swiss albino mouse circular excision wound model assessed as wound contraction applied topically qd after 2 days relative to control; format: functional; parameters: concentration or dose not given beside the values
Mus musculus [14] = assay: Wound healing activity in Swiss albino mouse circular excision wound model assessed as wound contraction applied topically qd measured on the same day relative to control; format: functional; parameters: concentration or dose not given beside the values
Rattus norvegicus = assay: Wound healing activity in Sprague-Dawley rat linear incision wound model assessed as tensile strength of wound applied topically qd for 9 days measured on day 10 by tensiometer (reference value: 10.6%); format: functional
Bos taurus [15] = species: Bos taurus; assay: Inhibition of bovine hyaluronidase assessed as sodium hyaluronate conversion to N-acetylglucosamine at 50 ug/ml by spectrophotometric analysis relative to control
Bos taurus [16] = species: Bos taurus; assay: Inhibition of bovine hyaluronidase assessed as sodium hyaluronate conversion to N-acetylglucosamine at 100 ug/ml by spectrophotometric analysis relative to control
Hathewaya histolytica [17] = assay: Inhibition of Clostridium histolyticum collagenase using N-[3-(2-Furyl)acryloyl]-Leu-Gly-Pro-Ala as substrate at 50 ug/ml after 15 mins by spectrophotometric analysis relative to control
Procedure, shortened: (§3)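 Samples dissolved in DMSO and diluted in 50 mM Tricine buffer (0.4 M NaCl, 0.01 M CaCl2, pH 7.5). Clostridium histolyticum collagenase and sample preincubated 5 min at 25 °C, then incubated 15 min. FALGPA substrate, prepared at 2 mM in the same buffer, was then added. Inhibition given as % with S.E.M.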

Hathewaya histolytica [18] = assay: Inhibition of Clostridium histolyticum collagenase using N-[3-(2-Furyl)acryloyl]-Leu-Gly-Pro-Ala as substrate at 100 ug/ml after 15 mins by spectrophotometric analysis relative to control; procedure, shortened: as §3
[19] = target: T1, Neutrophil elastase (Homo sapiens) (UniProt P08246); assay: Inhibition of human neutrophil elastase assessed as N-methoxysuccinyl-Ala-Ala-Pro-Val p-nitroanilide conversion to p-nitroaniline at 50 ug/ml after 1 hr by spectrophotometric analysis relative to control
T1 sequence (whole entry): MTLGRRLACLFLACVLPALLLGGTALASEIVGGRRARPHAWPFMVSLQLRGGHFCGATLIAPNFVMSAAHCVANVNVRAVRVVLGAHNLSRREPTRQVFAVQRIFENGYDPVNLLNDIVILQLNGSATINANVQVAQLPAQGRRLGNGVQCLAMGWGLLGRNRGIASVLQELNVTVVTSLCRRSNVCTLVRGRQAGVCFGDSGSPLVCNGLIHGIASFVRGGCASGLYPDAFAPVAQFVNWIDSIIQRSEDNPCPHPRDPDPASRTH
Procedure, shortened: (§4)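 Sample and human neutrophil elastase (17 mU/ml) mixed in 0.1 M Tris–HCl, pH 7.5, and held 5 min at 25 °C. MeOSuc-Ala-Ala-Pro-Val p-nitroanilide was added and the mixture incubated 1 h at 37 °C. Reaction stopped with soybean trypsin inhibitor (1 mg/ml); p-nitroaniline absorbance read immediately. Inhibition given as % with S.E.M.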

[20] = target: T1, Neutrophil elastase (Homo sapiens); assay: Inhibition of human neutrophil elastase assessed as N-methoxysuccinyl-Ala-Ala-Pro-Val p-nitroanilide conversion to p-nitroaniline at 100 ug/ml after 1 hr by spectrophotometric analysis relative to control; procedure, shortened: as §4

| Compound | IC50 (HaCaT [1]) [µg/mL] | IC05 (HaCaT [1]) [µg/mL] | Activity (HaCaT [2]) | Activity (HaCaT [3]) | Activity (HaCaT [4]) | Activity (HaCaT [5]) | Activity (HaCaT [6]) | Activity (HaCaT [7]) | Activity (Mus musculus [8]) [mg/g] | Activity (Mus musculus [9]) [%] | Activity (Mus musculus [10]) [%] | Activity (Mus musculus [11]) [%] | Activity (Mus musculus [12]) [%] | Activity (Mus musculus [13]) [%] | Activity (Mus musculus [14]) [%] | Activity (Rattus norvegicus) [%] | inhibition (Bos taurus [15]) [%] | inhibition (Bos taurus [16]) [%] | inhibition (Hathewaya histolytica [18]) [%] | inhibition [20] [%] | further results |
| --- | --- | --- | --- | --- | --- | --- | --- | --- | --- | --- | --- | --- | --- | --- | --- | --- | --- | --- | --- | --- | --- |
| CC(=O)c1c(O)c(C)c(O)c2c1OC1=CC(=O)/C(=C(/C)NCCc3c[nH]c4ccccc34)C(=O)[C@@]12C | 5.3 (≈ 10.9 µM) | 2.5 |  |  |  |  |  |  |  |  |  |  |  |  |  |  |  |  |  |  | IC50 (A-431): 29 µg/mL (≈ 59.6 µM) |
| CC(=O)c1c(O)c(C)c(O)c2c1OC1=CC(=O)/C(=C(/C)N[C@@H](CCCNC(=N)N)C(=O)O)C(=O)[C@@]12C | 163 (≈ 326 µM) | 16 |  |  |  |  |  |  |  |  |  |  |  |  |  |  |  |  |  |  |  |
| CC(=O)c1c(O)c(C)c(O)c2c1OC1=CC(=O)/C(=C(/C)N[C@@H](Cc3ccc(O)cc3)C(=O)O)C(=O)[C@@]12C | 13 (≈ 25.6 µM) | 1.3 | Active | Active | Active | Active | Active | Active |  |  |  |  |  |  |  |  |  |  |  |  | IC50 (A-431): 36 µg/mL (≈ 70.9 µM) |
| CC(=O)c1c(O)c(C)c(O)c2c1OC1=CC(=O)/C(=C(/C)NCCS(=O)(=O)O)C(=O)[C@@]12C | 47 (≈ 104 µM) |  | Active | Active | Active | Active | Active | Active | 30.8 | 2.29 | 5.04 | 11.42 | 14.52 | 17.74 | 19.33 | 29.3 |  |  |  |  |  |
| CC(=O)c1c(O)c(C)c(O)c2c1OC1=CC(=O)/C(=C(/C)N)C(=O)[C@@]12C |  |  |  |  |  |  |  |  |  |  |  |  |  |  |  |  | 35.3 | 41.9 | 33.1 | 15.3 | inhibition (Hathewaya histolytica [17]): 20.7%; inhibition [19]: 13.3% |
| CC(=O)c1c(O)c(C)c(O)c2c1OC1=CC(=O)/C(=C(/C)NCC(=O)O)C(=O)[C@@]12C | 5.8 (≈ 14.5 µM) | 0.2 |  |  |  |  |  |  |  |  |  |  |  |  |  |  |  |  |  |  | IC50 (A-431): 4.1 µg/mL (≈ 10.2 µM) |
| O=C(OC[C@H]1O[C@@H](OC(=O)c2cc(O)c(O)c(OC(=O)c3cc(O)c(O)c(O)c3)c2)[C@H](OC(=O)c2cc(O)c(O)c(OC(=O)c3cc(O)c(O)c(O)c3)c2)[C@@H](OC(=O)c2cc(O)c(O)c(OC(=O)c3cc(O)c(O)c(O)c3)c2)[C@@H]1OC(=O)c1cc(O)c(O)c(OC(=O)c2cc(O)c(O)c(O)c2)c1)c1cc(O)c(O)c(OC(=O)c2cc(O)c(O)c(O)c2)c1 |  |  |  |  |  |  |  |  |  |  |  |  |  |  |  |  |  | 76.3 |  |  |  |
| CC(=O)c1c(O)c(C)c(O)c2c1OC1=CC(=O)/C(=C(/C)NCCS)C(=O)[C@@]12C | 155 (≈ 384 µM) | 43 | Active | Active | Active | Active | Active | Active | 39.8 | 1.39 | 4.42 | 10.25 | 13.74 | 16.41 | 19.46 | 35.2 | 10.2 | 15.6 | 27.3 | 20.4 | inhibition (Hathewaya histolytica [17]): 19.5%; inhibition [19]: 15.3% |
| CC(=O)c1c(O)c(C)c(O)c2c1OC1=CC(=O)/C(=C(/C)N[C@@H](Cc3c[nH]cn3)C(=O)O)C(=O)[C@@]12C | 36 (≈ 74.8 µM) | 1.7 |  |  |  |  |  |  |  |  |  |  |  |  |  |  |  |  |  |  |  |
| CC(=O)c1c(O)c(C)c(O)c2c1OC1=CC(=O)/C(=C(/C)NCCCC(=O)O)C(=O)[C@@]12C | 150 (≈ 349 µM) | 67 | Active | Active | Active | Active | Active | Active | 43 | 0.66 | 3.84 | 9.01 | 12.81 | 16.03 | 19.7 | 47.6 | 25.8 | 39.4 | 49.2 | 30.3 | inhibition (Hathewaya histolytica [17]): 21.4%; inhibition [19]: 25.1% |
| CC(=O)C1=C(O)C=C2Oc3c(C(C)=O)c(O)c(C)c(O)c3[C@@]2(C)C1=O [(+)-USNIC ACID] | 24 (≈ 69.7 µM) | 0.5 | Active | Active | Active | Active | Active | Active | 36.1 | 1.85 | 5.62 | 10.25 | 14.1 | 17.04 | 19.59 | 31.9 | 14.4 | 33.1 | 51.2 | 36.4 | inhibition (Hathewaya histolytica [17]): 27.1%; inhibition [19]: 22.1%; IC50 (A-431): 15 µg/mL (≈ 43.6 µM) |
| CC(=O)c1c(O)c(C)c(O)c2c1OC1=CC(=O)/C(=C(/C)NCCSSCCN/C(C)=C3\C(=O)C=C4Oc5c(C(C)=O)c(O)c(C)c(O)c5[C@@]4(C)C3=O)C(=O)[C@@]12C |  |  |  |  |  |  |  |  | 20.4 | 2.96 | 6.48 | 12.48 | 15.92 | 17.95 | 19.25 | 15.91 | 10 | 18.3 | 29.3 | 30.1 | inhibition (Hathewaya histolytica [17]): 20.8%; inhibition [19]: 21.3% |
| O=C(O[C@@H]1Cc2c(O)cc(O)cc2O[C@@H]1c1cc(O)c(O)c(O)c1)c1cc(O)c(O)c(O)c1 |  |  |  |  |  |  |  |  |  |  |  |  |  |  |  |  |  |  | 41.2 | 88.2 |  |
